Source: paper PMC4734651 (MedChemComm, 2014)

target: TrkA (Homo sapiens, UniProt P04629); assay: TrkA biochemical screening assay; conditions: 39 compared with 26
Outline: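 5FAM-tagged TrkA peptide (1.5 μM final) and ATP (190 μM final) then added. Run to 10–20% conversion in no-inhibitor wells; no-enzyme blanks. Product/substrate peaks separated on chip; percent inhibition calculated.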

TrkA, sequence (P04629 33-796): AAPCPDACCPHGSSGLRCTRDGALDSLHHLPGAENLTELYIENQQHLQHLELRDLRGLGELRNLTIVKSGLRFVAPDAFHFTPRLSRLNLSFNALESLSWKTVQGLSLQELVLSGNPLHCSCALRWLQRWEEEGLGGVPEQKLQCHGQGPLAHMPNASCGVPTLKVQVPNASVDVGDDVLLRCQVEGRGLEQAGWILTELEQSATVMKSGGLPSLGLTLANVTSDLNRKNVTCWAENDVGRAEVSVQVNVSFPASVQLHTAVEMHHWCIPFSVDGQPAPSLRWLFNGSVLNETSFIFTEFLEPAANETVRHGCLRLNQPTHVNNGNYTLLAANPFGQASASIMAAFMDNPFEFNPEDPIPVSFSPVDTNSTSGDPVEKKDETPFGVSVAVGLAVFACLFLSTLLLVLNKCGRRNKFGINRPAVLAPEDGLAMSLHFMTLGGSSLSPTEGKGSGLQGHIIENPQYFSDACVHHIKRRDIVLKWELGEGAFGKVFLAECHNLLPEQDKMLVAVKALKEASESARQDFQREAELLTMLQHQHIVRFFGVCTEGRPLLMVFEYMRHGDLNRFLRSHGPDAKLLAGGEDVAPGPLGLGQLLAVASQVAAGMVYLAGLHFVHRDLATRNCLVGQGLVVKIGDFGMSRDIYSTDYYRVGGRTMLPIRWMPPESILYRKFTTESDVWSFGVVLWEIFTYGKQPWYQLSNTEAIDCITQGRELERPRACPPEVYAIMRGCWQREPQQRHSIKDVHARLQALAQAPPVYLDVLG

increase in TrkA inhibition in comparison to 26	SMILES
~ 5 fold	Cn1cc(-c2cncc(-c3ccc(NC(=O)Nc4cc(C(C)(C)C)on4)cc3)n2)cn1 [Compound 39]

same assay, conditions: chlorine at A-region derivatized, compared with 1a

TrkA affinity increase relative to compound 1a [times]	SMILES
> 1000	COc1ccc(-c2cncc(Oc3cccc(NC(=O)Nc4cc(C(C)(C)C)on4)c3)n2)cc1 [Compound 9]
> 1000	CC(C)(C)c1cc(NC(=O)Nc2cccc(Oc3cncc(-c4ccsc4)n3)c2)no1 [Compound 15]
> 1000	CC(C)(C)c1cc(NC(=O)Nc2cccc(Oc3cncc(-c4ccc(S(C)(=O)=O)cc4)n3)c2)no1 [Compound 20]
> 1000	CC(C)(C)c1cc(NC(=O)Nc2cccc(Oc3cncc(-c4ccc(F)cc4)n3)c2)no1 [Compound 36]
> 1000	Cn1cc(-c2cncc(Oc3cccc(NC(=O)Nc4cc(C(C)(C)C)on4)c3)n2)cn1 [Compound 26]

same assay, conditions: qualitative statement

TrkA activity (in words)	SMILES
relatively inactive	CC(C)(C)c1ccc(NC(=O)Nc2cccc(Oc3cncc(-c4ccsc4)n3)c2)cc1 [Compound 13]
not strongly active	CC(C)(C)c1cc(NC(=O)Nc2cccc(Oc3cncc(Cl)n3)c2)no1 [Compound 1a]
relatively inactive	CC(C)(C)c1cc(NC(=O)Nc2cccc(Oc3cncc(-c4ccsc4)n3)c2)on1 [Compound 14]
relatively inactive	Cn1nc(C(C)(C)C)cc1NC(=O)Nc1cccc(Oc2cncc(-c3ccsc3)n2)c1 [Compound 16]

SMILES	TrkA activity (in words)
Cn1cc(-c2cncc(-c3ccc(NC(=O)Nc4cc(C(C)(C)C)nn4C)cc3)n2)cn1 [Compound 40]	far more potent than their ether linked counterparts
Cn1cc(-c2cncc(-c3ccc(NC(=O)Nc4cc(C(C)(C)C)on4)cc3)n2)cn1 [Compound 39]	far more potent than their ether linked counterparts

same assay, conditions: read-out: %TrkA inhibition, 20 μM

inhibition at 20 µM [%]	SMILES
41.4 ± 3.3	CC(C)(C)c1cc(NC(=O)Nc2ccc(-c3cncc(Cl)n3)cc2)no1 [Compound 38]
96.1 ± 2.3	Cn1cc(-c2cncc(-c3ccc(NC(=O)Nc4cc(C(C)(C)C)on4)cc3)n2)cn1 [Compound 39]
